The target in one series is T1, Bile acid receptor (Homo sapiens, UniProt Q96RI1).
T1 sequence (Q96RI1 whole entry): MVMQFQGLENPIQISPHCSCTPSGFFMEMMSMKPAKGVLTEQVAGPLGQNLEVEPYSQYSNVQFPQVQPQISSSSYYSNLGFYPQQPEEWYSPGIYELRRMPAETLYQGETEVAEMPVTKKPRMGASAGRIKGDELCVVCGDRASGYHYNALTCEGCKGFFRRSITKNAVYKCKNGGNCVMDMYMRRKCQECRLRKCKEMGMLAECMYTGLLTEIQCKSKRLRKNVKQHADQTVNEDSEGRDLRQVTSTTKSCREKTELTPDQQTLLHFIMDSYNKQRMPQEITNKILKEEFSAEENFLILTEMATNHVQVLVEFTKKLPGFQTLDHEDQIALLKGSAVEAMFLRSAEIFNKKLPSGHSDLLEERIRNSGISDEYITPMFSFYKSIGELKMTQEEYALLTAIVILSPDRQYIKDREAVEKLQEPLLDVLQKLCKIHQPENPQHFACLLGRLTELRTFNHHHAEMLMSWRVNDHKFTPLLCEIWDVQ
As to the kind of experiment: Agonist activity at human FXR expressed in human Huh-7 cells co-transfected with FXRE-Luc reporter plasmid assessed as receptor transactivation incubated for 16 hrs by luciferase reporter gene assay. The series is classed as cell-based. (A reporter such as luciferase makes a cellular process visible.)

Series [1] is described as follows: Drug uptake in ICR mouse liver at 15 mg/kg, po measured after 8 hrs by LC-MS/MS analysis. The series is classed as ADME, organism-based. The conditions noted are these: read-out: Drug uptake. An outline of the steps: (§1)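 Overnight-fasted male ICR mice (n = 3 per time point) received single oral 15 mg/kg and were refed 2 h later. Blood and liver were taken at 1.5, 4 and 8 h. Serum (10 µL) was precipitated with 100 µL methanol/acetonitrile (1:1). Liver was homogenized in ten times its weight of the same solvent. Supernatants were diluted 1:1 in ACN/H₂O and analyzed by LC-MS/MS. The ratio is liver conc (ng/g) over plasma conc (ng/mL).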

Series [2] is described as follows: Plasma concentration in ICR mouse at 15 mg/kg, po measured after 4 hrs by LC-MS/MS analysis. It counts as ADME, organism-based. An outline of the steps:
as §1

The target in series [3] is T2, Bile acid receptor (Mus musculus) (UniProt Q60641).
T2 sequence (whole entry): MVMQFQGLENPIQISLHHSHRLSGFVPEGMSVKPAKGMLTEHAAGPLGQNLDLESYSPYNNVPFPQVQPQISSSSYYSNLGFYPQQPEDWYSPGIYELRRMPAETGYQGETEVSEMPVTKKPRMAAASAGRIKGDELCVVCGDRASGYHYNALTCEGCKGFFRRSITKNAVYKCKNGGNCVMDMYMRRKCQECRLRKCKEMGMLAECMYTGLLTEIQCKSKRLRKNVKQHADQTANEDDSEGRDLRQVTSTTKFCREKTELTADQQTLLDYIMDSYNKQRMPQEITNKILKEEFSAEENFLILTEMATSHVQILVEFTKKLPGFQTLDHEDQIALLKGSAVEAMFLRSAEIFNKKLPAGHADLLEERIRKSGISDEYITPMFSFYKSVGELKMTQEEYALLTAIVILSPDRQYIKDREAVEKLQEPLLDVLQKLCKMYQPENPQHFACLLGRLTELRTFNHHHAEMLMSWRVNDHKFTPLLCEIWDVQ
As to the kind of experiment: In vivo agonist activity at FXR in C57BL/6J mouse assessed as downregulation of CYP8B1 mRNA expression in liver at 10 mg/kg, po measured after 6 hrs by qRT-PCR analysis. It counts as functional, organism-based. An outline of the steps:
(§2)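 Male C57BL/6J mice (7–8 weeks) were fasted 3 h, then dosed orally once in 0.25% CMC-Na (wt/vol) vehicle. Sacrificed 6 h post-dose; liver snap-frozen at -80 °C. TRIzol RNA extraction and qRT-PCR with GAPDH normalization (ΔΔCt). Results are fold over vehicle group (mean ± S.E.M, n = 6).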

Series [4] deals with T2, Bile acid receptor (Mus musculus). As to the kind of experiment: In vivo agonist activity at FXR in C57BL/6J mouse assessed as downregulation of CYP7A1 mRNA expression in liver at 10 mg/kg, po measured after 6 hrs by qRT-PCR analysis. It counts as functional, organism-based. An outline of the steps:
as §2
In general terms: Real-time PCR tracks product formation cycle by cycle.

The target is the same in series [5]. As to the kind of experiment: Agonist activity at FXR in C57BL/6J mouse hepatocytes assessed as upregulation of SHP mRNA expression incubated for 24 hrs by qRT-PCR analysis. It counts as cell-based. The conditions noted are these: Hepatocyte, filed as agonist, dose 0.4-10 µM. An outline of the steps: (§3)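 Hepatocytes isolated from overnight-fasted male C57BL/6J mice (8–12 weeks), allowed 4 h to adhere, then given vehicle (0.5% DMSO) or compound at 0.4, 2 and 10 μM for 24 h. TRIzol RNA extraction, then qRT-PCR with GAPDH normalization by ΔΔCt. Values are expressed as fold over vehicle (mean ± S.E.M, n = 3).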

A short description of series [6]: Plasma concentration in ICR mouse at 15 mg/kg, po measured after 8 hrs by LC-MS/MS analysis. It counts as ADME, organism-based. The essentials:
as §1

The nature of series [7]: Drug uptake in ICR mouse liver at 15 mg/kg, po measured after 4 hrs by LC-MS/MS analysis. It counts as ADME, organism-based. The conditions noted are these: read-out: Drug uptake. An outline of the steps: as §1
Series [8] has as its target T2, Bile acid receptor (Mus musculus). As to the kind of experiment: Agonist activity at FXR in C57BL/6J mouse hepatocytes assessed as upregulation of BSEP mRNA expression at 0.4 to 10 uM incubated for 24 hrs by qRT-PCR analysis. It counts as cell-based. The conditions noted are these: Hepatocyte, filed as agonist, dose 0.4-10 µM. An outline of the steps:
as §3

The nature of series [9]: Plasma concentration in ICR mouse at 15 mg/kg, po measured after 1.5 hrs by LC-MS/MS analysis. The series is classed as ADME, organism-based. The essentials:
as §1

The target of series [10] is T3, TGR5 (G-protein coupled bile acid receptor 1) (Homo sapiens, UniProt Q8TDU6).
T3 sequence (Q8TDU6 whole entry): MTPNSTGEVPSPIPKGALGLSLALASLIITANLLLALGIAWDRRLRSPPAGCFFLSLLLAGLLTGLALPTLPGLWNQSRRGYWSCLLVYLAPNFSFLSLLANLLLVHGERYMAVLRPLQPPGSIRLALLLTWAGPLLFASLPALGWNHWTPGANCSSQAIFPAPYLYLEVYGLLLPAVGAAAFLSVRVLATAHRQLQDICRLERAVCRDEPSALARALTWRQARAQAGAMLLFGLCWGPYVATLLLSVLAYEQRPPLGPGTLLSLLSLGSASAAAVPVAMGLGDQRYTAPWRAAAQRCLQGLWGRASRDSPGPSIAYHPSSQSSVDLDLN
As to the kind of experiment: Agonist activity at human TGR5 expressed in HEK293 cells co-transfected with CRE-Luc reporter plasmid assessed as receptor transactivation incubated for 5.5 hrs by luciferase reporter gene assay relative to OCA. The series is classed as cell-based. The conditions noted are these: read-out: Efficacy.

The target of series [11] is T4, G-protein coupled bile acid receptor 1 (Homo sapiens, UniProt Q8TDU6).
T4 sequence (Q8TDU6 whole entry): T3 sequence (Q8TDU6 whole entry)
As to the kind of experiment: Agonist activity at human TGR5 expressed in HEK293 cells co-transfected with CRE-Luc reporter plasmid assessed as receptor transactivation incubated for 5.5 hrs by luciferase reporter gene assay. The series is classed as cell-based.

The nature of series [12]: Drug uptake in ICR mouse liver at 15 mg/kg, po measured after 1.5 hrs by LC-MS/MS analysis. The series is classed as ADME, organism-based. The conditions noted are these: read-out: Drug uptake. The essentials:
as §1

In series [13] the target is T2, Bile acid receptor (Mus musculus). As to the kind of experiment: In vivo agonist activity at FXR in C57BL/6J mouse assessed as downregulation of CYP8B1 mRNA expression in liver at 30 mg/kg, po measured after 6 hrs by qRT-PCR analysis. It counts as functional, organism-based. An outline of the steps: (§4)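 Male C57BL/6J mice (7–8 weeks) fasted 3 h, then given a single oral dose; vehicle 0.25% CMC-Na (wt/vol). Killed 6 h post-dose; liver snap-frozen, stored at -80 °C. TRIzol RNA extraction, qRT-PCR, normalised to GAPDH by ΔΔCt. Values given as fold of vehicle group, mean ± SEM, n = 6.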

Series [14] has the same target. As to the kind of experiment: In vivo agonist activity at FXR in C57BL/6J mouse assessed as downregulation of CYP7A1 mRNA expression in liver at 30 mg/kg, po measured after 6 hrs by qRT-PCR analysis. The series is classed as functional, organism-based. An outline of the steps:
as §4

Active and inactive are the calls of the source. The rule behind the calls is not given here.

In general, EC50 refers to the concentration giving half of the maximal effect. As to `C/C(=N\OCc1ccccc1C(=O)O)c1ccc(OCc2c(-c3c(Cl)cccc3Cl)noc2C2CC2)cc1Cl`, the EC50 on Bile acid receptor amounted to 75.4 nM.

As to `COc1cc(/C(C)=N/OCc2cc(C)cc(C(=O)O)c2)ccc1OCc1c(-c2ccccc2OC(F)(F)F)noc1C1CC1`, the EC50 on Bile acid receptor is more than 1850 nM.

Regarding `C/C(=N\OCc1cc(C)cc(C(=O)O)c1)c1ccc(OCc2c(-c3ccccc3OC(F)(F)F)noc2C2CC2)c(C)c1`, the EC50 on Bile acid receptor came to 523 nM.

As to `C/C(=N\OCc1cncc(C(=O)O)c1)c1ccc(OCc2c(-c3ccccc3OC(F)(F)F)noc2C2CC2)c(F)c1`, at Bile acid receptor, the EC50 was 728 nM.

With `C/C(=N\OCc1cccc(C(=O)O)c1)c1ccc(OCc2c(-c3c(Cl)cccc3Cl)noc2C2CC2)c(Cl)c1`, the EC50 on Bile acid receptor amounted to 259 nM.

Consider `C/C(=N\OCc1ccc(C(=O)O)o1)c1ccc(OCc2c(-c3c(Cl)cccc3Cl)noc2C2CC2)cc1Cl`, for which the EC50 on Bile acid receptor was determined as 49.7 nM.

Regarding `C/C(=N\OCc1cccc(C(=O)O)c1)c1ccc(OCc2c(-c3c(Cl)cccc3Cl)noc2C2CC2)cc1Br`, the EC50 at Bile acid receptor amounted to 37.2 nM.

For `C/C(=N\OCc1cncc(C(=O)O)c1)c1ccc(OCc2c(-c3ccccc3OC(F)(F)F)noc2C2CC2)c(C)c1`, the EC50 on Bile acid receptor was found to be 1830 nM.

`C/C(=N\OCc1ccc(C(=O)O)o1)c1ccc(OCc2c(-c3c(Cl)cccc3Cl)noc2C2CC2)cn1`: at Bile acid receptor, the EC50 worked out at 1390 nM.

In the case of `C/C(=N\OCc1cncc(C(=O)O)c1)c1ccc(OCc2c(-c3ccccc3OC(F)(F)F)noc2C2CC2)cc1Cl`, the EC50 at Bile acid receptor turned out to be 54.8 nM.

For `C/C(=N\OCc1cccc(C(=O)O)c1)c1ccc(OCc2c(-c3c(Cl)cccc3Cl)noc2C2CC2)cn1`, on Bile acid receptor, the EC50 amounted to 234 nM.

As to `C/C(=N\OCc1cc(C)cc(C(=O)O)c1)c1ccc(OCc2c(-c3ccccc3OC(F)(F)F)noc2C2CC2)c(F)c1`, the EC50 on Bile acid receptor came to 1340 nM.

For the molecule `C/C(=N\OCc1cc(C(=O)O)ccc1C#N)c1ccc(OCc2c(-c3ccccc3OC(F)(F)F)noc2C2CC2)cc1Cl`, the concentration at 8 h in series [1] amounted to 941 ng/g; in [6], 8.4 ng/mL. Moreover, the concentration at 4 h in [2] stood at 45.2 ng/mL; in series [7], 3580 ng/g. Also, the result in series [3], in series [4] and in [8] was Active. Moreover, the Activity entry in series [5] is “Dose-Dependent Effect”. In addition, the concentration at 1.5 h in series [9] is 56.7 ng/mL; in series [12] it was 4340 ng/g. Besides, the Emax at 5.5 h in series [10] was 0.6%. Also, the EC50 in [11] is more than 100000 nM.

`C/C(=N\OCc1cc(C(=O)O)ccc1C#N)c1ccc(OCc2c(-c3ccccc3OC(F)(F)F)noc2C2CC2)c(C)c1`: on Bile acid receptor, the EC50 is 440 nM.

`C/C(=N\OCc1cncc(C(=O)O)c1)c1ccc(OCc2c(-c3c(Cl)cccc3Cl)noc2C2CC2)cc1Cl`: the EC50 at Bile acid receptor came out at 65 nM.

As for `C/C(=N\OCc1cc(C(=O)O)ccc1C#N)c1ccc(OCc2c(-c3ccccc3OC(F)(F)F)noc2C2CC2)c(F)c1`, the EC50 on Bile acid receptor is 347 nM.

For the molecule `CC[C@H]1[C@@H](O)[C@@H]2[C@H](CC[C@]3(C)[C@@H]([C@H](C)CCC(=O)O)CC[C@@H]23)[C@@]2(C)CC[C@@H](O)C[C@@H]12`, the result in series [13], in [14] and in [8] was Active. Moreover, the Activity entry in series [5] was “Dose-Dependent Effect”.

`C/C(=N\OCc1cccc(C(=O)O)c1)c1ccc(OCc2c(-c3c(Cl)cccc3Cl)noc2C2CC2)cc1Cl`: the EC50 at Bile acid receptor was 47.4 nM.

On to `C/C(=N\OCc1ccc(C(=O)O)cc1)c1ccc(OCc2c(-c3c(Cl)cccc3Cl)noc2C2CC2)cc1Cl`, for which the EC50 on Bile acid receptor came out at 134 nM.

For `C/C(=N\OCc1cc(C)cc(C(=O)O)c1)c1ccc(OCc2c(-c3ccccc3OC(F)(F)F)noc2C2CC2)cc1Cl`, the EC50 on Bile acid receptor was 158 nM.

`C/C(=N\OCc1cccc(C(=O)O)c1)c1ccc(OCc2c(-c3ccccc3OC(F)(F)F)noc2C2CC2)cc1Cl`: the EC50 on Bile acid receptor came to 108 nM.

(Values after ChEMBL document CHEMBL5230149, “Discovery of novel ketoxime ether derivatives with potent FXR agonistic activity, oral effectiveness and high liver/blood ratio” (Bioorg Med Chem, 2021).)
